This is a sample that favours compounds with a hit; in the whole collection about 4% have one here.
bCat nuc transl – beta-catenin nuclear translocation modulation. HeLa beta-catenin nuclear translocation, immunofluorescence imaging. nuclear translocation activity, % at 5 µM. 0.3% of 190,000 active. AID 1665;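 active = nuclear translocation activity above 50% at 5 µM, with a well cell count of 50 or more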;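 also: per-cell ratio of nuclear to cytoplasmic median beta-catenin stain intensity; plate controls were DMSO negative control for no effect and GSK-3 inhibitor IX positive control for full effect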
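System: Human HeLa cells, endogenous beta-catenin | Compound dosing: 5 µM primary, 0.02–20 µM confirmation | Timing: 24 h compound exposure at 37°C, 5% CO2 | Measured by: Fluorescence imaging of beta-catenin antibody stain plus DAPI | Read-out basis: % activation of per-cell nuclear versus cytoplasmic median beta-catenin signal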
Cl transport mod – KCC2 (human) Cl- transport modulation | Q9H2X9 | KCC2 cells, thallium flux FluoZin-2 fluorescence | B-score of Tl+ flux slope (higher = more flux/activation; lower = inhibition) at 10 µM | 2.2% of 190,000 active | AID 1456;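 active = thallium flux slope and its plate-corrected score both differing from the plate sample mean at a set confidence after two filtering rounds, in either direction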;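 also: slope of fluorescence scaled to starting intensity during 10 to 20 s after thallium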
Target sequence (Q9H2X9 whole entry, looked up): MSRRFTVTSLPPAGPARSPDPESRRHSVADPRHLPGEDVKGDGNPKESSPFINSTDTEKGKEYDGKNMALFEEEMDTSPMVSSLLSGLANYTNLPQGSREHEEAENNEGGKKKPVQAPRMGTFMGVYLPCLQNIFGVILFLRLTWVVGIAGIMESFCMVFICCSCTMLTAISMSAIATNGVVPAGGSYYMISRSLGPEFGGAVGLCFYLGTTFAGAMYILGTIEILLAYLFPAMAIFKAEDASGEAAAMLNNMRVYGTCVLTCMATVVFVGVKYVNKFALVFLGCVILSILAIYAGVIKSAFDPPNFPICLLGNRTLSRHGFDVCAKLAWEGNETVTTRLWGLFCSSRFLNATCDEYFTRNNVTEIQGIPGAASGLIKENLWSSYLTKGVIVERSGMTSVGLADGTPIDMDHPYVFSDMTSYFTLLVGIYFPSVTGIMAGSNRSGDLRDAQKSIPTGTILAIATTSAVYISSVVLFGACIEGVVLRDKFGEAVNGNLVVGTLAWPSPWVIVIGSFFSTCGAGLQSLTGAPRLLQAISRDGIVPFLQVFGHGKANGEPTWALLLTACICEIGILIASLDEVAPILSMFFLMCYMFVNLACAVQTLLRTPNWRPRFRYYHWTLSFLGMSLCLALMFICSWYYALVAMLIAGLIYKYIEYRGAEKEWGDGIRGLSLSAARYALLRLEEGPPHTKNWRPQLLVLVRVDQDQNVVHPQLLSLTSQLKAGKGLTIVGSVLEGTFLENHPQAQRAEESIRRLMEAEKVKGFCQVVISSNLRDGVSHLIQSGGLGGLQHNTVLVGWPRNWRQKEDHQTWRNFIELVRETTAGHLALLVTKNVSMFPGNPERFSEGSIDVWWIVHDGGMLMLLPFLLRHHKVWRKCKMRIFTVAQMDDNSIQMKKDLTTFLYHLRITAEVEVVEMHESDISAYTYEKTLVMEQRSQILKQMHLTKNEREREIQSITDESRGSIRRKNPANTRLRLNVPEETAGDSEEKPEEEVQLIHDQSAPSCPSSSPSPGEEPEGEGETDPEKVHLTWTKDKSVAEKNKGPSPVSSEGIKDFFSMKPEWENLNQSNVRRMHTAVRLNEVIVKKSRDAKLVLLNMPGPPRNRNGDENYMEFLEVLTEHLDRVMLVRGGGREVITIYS
WT yeast gro inh – growth inhibition of WT yeast, mitochondrial fusion screen | inhibition, % at 10 µM | 2.1% of 190,000 active | mitochondrial fusion phenotypic screen, WT strain; in the data active = inhibition above about 58%; tested in S. cerevisiae
Pf gametocyte – kills late stage P. falciparum gametocytes; P. falciparum stage V gametocytes, ATP luminescence, 24 h; 0.065% of 150,000 active; inhibition, % at 10.9 µM;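 active = inhibition above the mean plus 3 SD of compounds within the control limits, set per campaign, cut at about 38% in these data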;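 also: 0% = DMSO wells and 100% = medium only without gametocytes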
MT stabilize HCS – microtubule stabilization, imaging screen | HeLa tubulin immunostaining HCS, 24 h; share of cells brighter than vehicle mean+2SD | % tubulin-high responders, % at 10 µM | 0.83% of 200,000 active | AID 2205;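 active = plate Z-score above 3 for both tubulin-high and condensed-nucleus cell shares, with cell loss under 80%, at 10 µM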;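 also: anti alpha tubulin signal scored within the nucleus-defined area of each cell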
* hit, by the source's call; i = inactive; x = no result given.

SMILES	bCat nuc transl	Cl transport mod	WT yeast gro inh	Pf gametocyte	MT stabilize HCS
Cc1cccc(NC(=S)N/C(=N/S(=O)(=O)c2ccccc2)c2ccccc2)c1	-0.2	3.54*	26.2	19.9	1.8
COc1ccc(/C=C2\SC(=O)NC2=S)cc1OC	-6.3	11.7*	16.3	3.0	3.0
CCc1cc(-c2n[nH]c(=S)n2C(C)c2ccccc2)cs1 (stereo not given)	-0.7	3.91*	54.5	x	2.3
Clc1ccc(CN2CCN(c3ncnc4scc(-c5cccs5)c34)CC2)cc1	x	x	60.3*	-3.1	2.2
Cc1nc2c3cc(F)ccc3n(Cc3ccccc3F)c2s1	2.1	-0.724	35.0	0.1	26.6*
CC(=O)Nc1ccc(S(=O)(=O)N2c3ccccc3NC(=O)CC2C)c(Cl)c1 (stereo not given)	0.5	0.587	x	8.2	x
CC(C)(C)NC(=O)c1ccc(COc2ccccc2Br)o1	-2.5	x	9.1	x	4.6
COC(=O)C/C=N/N=C1/NC(=O)/C(=C/C(=O)O)S1	-1.0	-0.185	x	-40.9	x
Cc1cccc(NC(=S)NCC(C)CSc2ccc(Cl)cc2)c1 (stereo not given)	1.3	-2.27	82.0*	-18.4	6.1
COc1ccccc1N1CCN(c2nc3ccccc3nc2C(C#N)C(=O)OC(C)C)CC1 (stereo not given)	0.1	-0.26	18.4	6.4	1.9
Cc1cc(C)cc(NC(=O)c2c(C)nc3ccccn23)c1	0.6	x	16.4	-16.7	3.1
O=C1c2ccccc2NC(c2ccc(Br)s2)N1O (stereo not given)	x	x	x	-25.0	x
CCCc1ccc(-c2cc(C(=O)N/N=C/c3ccc([N+](=O)[O-])o3)c3ccccc3n2)cc1	228.8*	-0.0514	62.9*	25.0	34.5*
O=C(Nc1nc(-c2ccccc2)cs1)c1ccc(Br)o1	12.5	x	63.2*	x	3.5
COc1cccc(N(C(=O)c2ccco2)C(C(=O)NC2CCCC2)c2cccnc2)c1 (stereo not given)	-4.5	x	3.3	x	0.9
COc1ccc(N(C)C2=NS(=O)(=O)c3ccccc32)cc1	27.7	0.23	-12.0	17.5	49.3*
O=C(OCC(=O)N1CCN(C(=O)c2ccco2)CC1)c1cn(-c2ccccc2)nc1-c1ccccc1	0.6	-0.29	80.2*	x	1.8
CC(C)Nc1nc(Oc2cccc(Cl)c2Cl)cc(C(F)(F)F)n1	-0.9	0.00734	87.3*	-12.8	1.4
O=C(NC(=S)Nc1nc2ccccc2s1)c1ccco1	-0.6	36.8*	-5.4	0.5	5.5
Cc1cc(C(=O)c2ccc3ccccc3c2)c(C)o1	x	x	x	-16.6	x
CC1Cc2ccccc2N1C(=O)c1cccnc1 (stereo not given)	0.1	1.47	-8.4	28.7	2.1
COc1ccc(N2CCN(C(=O)c3ccc(CS(=O)(=O)c4ccc(OC)cc4)o3)CC2)cc1	x	-0.268	-2.1	x	5.2
Cc1cc(C)c2nc3sc(C(=O)N4CCOCC4)c(N)c3cc2c1	72.0*	-1.36	x	-15.9	x
O=C(/C=C\c1ccc(-c2cccc([N+](=O)[O-])c2)o1)N1CCOCC1	4.1	0.208	3.8	-16.8	2.2
CCOc1ccc(C(=O)N/N=C/c2cc([N+](=O)[O-])cs2)cc1	-0.2	1.62	-20.9	-22.1	2.7
SMILES	bCat nuc transl	Cl transport mod	WT yeast gro inh	Pf gametocyte	MT stabilize HCS
Cc1ccc2[nH]c(=O)c(CNS(=O)(=O)c3ccccc3)c(-c3ccccc3)c2c1	-3.3	-1.36	-17.0	x	1.2
Cc1cc(/C=C2\Sc3ccccc3N2C)cc(C)[n+]1CC1CCCO1 (stereo not given)	-3.6	i	62.8	0.6	3.9
COCc1nc2ccccc2n1Cc1cccc(C)c1	2.7	-1.06	17.0	x	2.5
NC(=O)CSc1nccn1Cc1ccccc1	0.1	0.0229	0.6	-7.2	3.4
COC(=O)c1cnc(SCc2ccc([N+](=O)[O-])cc2)n1C	-1.7	x	x	-5.6	x
CC(C)Cc1ccc(C(C)C(=O)Nc2ccccc2O)cc1 (stereo not given)	-0.3	0.0466	x	5.7	x
CCOc1cc(NC(=O)c2cnccn2)c(OCC)cc1NC(=O)c1cccc(F)c1	0.4	-0.0522	20.6	x	1.3
CCc1ccc(OCc2n[nH]c(=S)n2C(C)CCCC(C)C)cc1 (stereo not given)	-3.4	1.41	59.9*	x	3.2
CCOC(=O)N1CCN(c2c(NCc3cccs3)c(=O)c2=O)CC1	x	-0.0559	-4.8	x	20.4*
C(=C\c1ccccc1)/CN1CCN(c2ncnc3c2oc2ccccc23)CC1	-4.2	x	66.9*	x	5.1
COc1cc(OC)nc(Oc2ccccc2C(=O)Oc2ccc(Cl)cc2)n1	x	-1.25	67.9*	x	3.4
CC(=O)N1N=C(c2cccc(Br)c2)OC12CCCC2	0.1	-0.344	1.9	22.4	1.8
Nc1c2c(nc3sc4c(c13)CCCC4)-c1ccccc1CC2	0.6	0.842	x	-14.2	x
CCn1nc(C(=O)OCC(=O)N2CC(=O)Nc3ccccc32)c2ccccc2c1=O	0.6	-2.53	-20.1	15.7	2.7
C/C(=N/OC(=O)C1CC12CCC2)c1ccc(Br)cc1 (stereo not given)	-0.7	-0.0613	30.3	-8.9	2.5
O=C(COc1ccc(Cl)cc1Cl)NCCCCc1ccccc1	-1.0	-0.00227	76.0*	x	1.7
O=C(CCC(=O)Nc1ccccc1)NNC(=O)COc1ccccc1	-1.3	-0.205	-1.6	-3.3	2.2
CC(CCc1ccccc1)NC(=O)C(=O)NCCc1ccccc1 (stereo not given)	-1.4	-3.48	13.0	-9.6	2.8
COC(=O)c1c(NS(=O)(=O)c2ccc(C)cc2)sc2c1CCC(C)C2 (stereo not given)	0.1	15.7*	40.1	x	4.3
COc1ccc(-c2n[nH]c(C)c2-c2cscn2)c(O)c1	-0.8	0.0672	x	3.4	x
COC(=O)C1=C(C)N(C2CCCCC2)C(=O)/C1=C\c1cccs1	-1.4	1.06	23.8	14.0	3.0
CCCCSc1ncnc2[nH]ncc12	0.3	-0.622	x	8.6	x
CC1CCCN(C(=O)CSc2nnc(-c3cccnc3)n2C2CCCCC2)C1 (stereo not given)	-5.4	0.316	65.2*	-0.9	1.4
CC(=O)NC1(C(F)(F)F)C(=O)Nc2c1c(=O)[nH]c(=O)n2CC(C)C (stereo not given)	0.2	0.71	4.1	4.7	2.5
COc1ccccc1-n1c(SCC(=O)c2ccc(O)cc2O)nc2cc([N+](=O)[O-])ccc21	-0.1	0.0703	77.4*	-16.7	1.8
SMILES	bCat nuc transl	Cl transport mod	WT yeast gro inh	Pf gametocyte	MT stabilize HCS
CCn1c2ccccc2c2cc(CNCc3ccc(OC)cc3OC)ccc21	7.0	0.408	83.6*	8.2	3.7
CCCSc1sc(C(=O)OC)c(-c2cccs2)c1C#N	0.2	0.539	x	-14.5	x
COc1ccc(NC(=O)CCCSc2ccccc2)cc1	-4.3	0.322	-4.4	5.0	6.8
CCNC(=S)Nc1ccccc1-c1ccccc1	-0.5	0.21	-14.9	15.1	1.3
CNC(=S)N1CCN(c2ccc([N+](=O)[O-])cc2)CC1	-1.1	0.889	66.7*	-23.1	1.2
CCOC(=O)c1sc(NC(=S)NC(=O)c2ccco2)nc1C	0.5	46.9*	-1.9	5.0	2.5
O=C(Nc1ccccc1)OC1CC2CC1C1CCCC21 (stereo not given)	-5.0	-1.2	80.4*	-7.9	2.9
COc1ccccc1/C=C/C=N/n1c(-c2n[nH]c3c2CCC3)n[nH]c1=S	61.8*	0.233	x	1.5	x
